# Test results published in ChEMBL document CHEMBL4613215, “Structure-Activity Relationships for a Series of (Bis(4-fluorophenyl)methyl)sulfinyl Alkyl Alicyclic Amines at the Dopamine Transporter: Functionalizing the Terminal Nitrogen Affects Affinity, Selectivity, and Metabolic Stability” (J Med Chem, 2020).
# Experiments:
# [1] = Effect on locomotor activity in mouse assessed as increase in total ambulations at 3 to 30 mg/kg, ip measured during 30 mins of 2 hrs test by open field test; format: ADME, organism-based; conditions: in vivo
# Summary of the method: (§1)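 Mice acclimatized ~2 h, injected i.p. then placed immediately in open-field chambers with infrared beam arrays; beam breaks over 2 h converted to distance; maximum distance per 30 min reported; n=6 per group, each mouse used once; two-way ANOVA (Drug, Dose) with Tukey post-hoc versus vehicle.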
# Rattus norvegicus = species: Rattus norvegicus; experiment: Selectivity ratio of Ki for displacement of [3H]citalopram from in SERT Sprague-Dawley rat midbrain membranes to Ki for displacement of [3H]WIN 35428 from DAT in Sprague-Dawley rat striatum membranes
# [2] = biological target: Sodium-dependent serotonin transporter (Rattus norvegicus, UniProt P31652); experiment: Displacement of [3H]citalopram from SERT in Sprague-Dawley rat midbrain membranes incubated for 60 mins by microbeta scintillation counting method; format: cell membranes, Membrane
# [3] = biological target: Sigma non-opioid intracellular receptor 1 (Cavia porcellus, UniProt Q60492); experiment: Displacement of [3H]-(+)-pentazocine from Sigma1 receptor in guinea pig cortex membranes incubated for 120 mins by microbeta scintillation counting method; format: cell membranes
# [4] = biological target: Sodium-dependent dopamine transporter (Rattus norvegicus, UniProt P23977); experiment: Displacement of [3H]WIN35428 from DAT in Sprague-Dawley rat striatum membranes incubated for 120 mins by microbeta scintillation counting method; format: cell membranes, Membrane
# [5] = Stability in mouse liver microsomes at 10 uM after 60 mins in presence of NADPH by LC-MS/MS analysis; format: ADME, Microsome; conditions: 1 h
# [6] = Half life in rat liver microsomes at 10 uM in presence of NADPH generating system by LC-MS/MS analysis; format: ADME, Microsome
# [7] = Stability in mouse liver microsomes assessed as parent compound remaining at 10 uM after 60 mins in presence of NADPH by LC-MS/MS analysis; format: ADME, Microsome; conditions: read-out: Stability
# [8] = Half life in human liver microsomes at 10 uM after 60 mins in presence of NADPH by LC-MS/MS analysis; format: ADME, Microsome; conditions: liver microsomes
# [9] = Stability in human liver microsomes assessed as parent compound remaining at 10 uM after 60 mins in presence of NADPH by LC-MS/MS analysis; format: ADME, Microsome; conditions: read-out: Stability
# [10] = Effect on locomotor activity in mouse assessed as increase in total ambulations at 1 to 10 mg/kg, ip measured during 30 mins of 2 hrs test by open field test; format: ADME, organism-based; conditions: in vivo; summary of the method: as §1
# [11] = Half life in mouse liver microsomes at 10 uM in presence of NADPH by LC-MS/MS analysis; format: ADME, Microsome
# [12] = Effect on locomotor activity in mouse assessed as increase in total ambulations at 3 to 56 mg/kg, ip measured during 30 mins of 2 hrs test by open field test; format: ADME, organism-based; conditions: in vivo; summary of the method: as §1
# [13] = biological target: T1, Sodium-dependent dopamine transporter (Homo sapiens, UniProt Q01959); experiment: Inhibition of human DAT transiently expressed in COS7 cells assessed as reduction in [3H]-DA uptake measured after 5 mins by beta-scintillation counting method; format: cell-based, COS-7
# Homo sapiens = species: Homo sapiens; experiment: Selectivity ratio of Ki for displacement of [3H]WIN35428 from DAT Y156F mutant (unknown origin) transiently expressed in COS7 cells to Ki for displacement of [3H]WIN35428 from DAT (unknown origin) transiently expressed in COS7 cells; format: cell-based
# [14] = biological target: T1, Sodium-dependent dopamine transporter; experiment: Displacement of [3H]WIN35428 from DAT (unknown origin) transiently expressed in COS7 cells incubated for > 90 mins by beta scintillation counting method; format: cell-based, COS-7
# [15] = Selectivity ratio of IC50 for inhibition of human ERG to Ki for displacement of [3H]WIN 35428 from DAT in Sprague-Dawley rat striatum membranes
# [16] = Displacement of [3H]WIN35428 from DAT Y156F mutant (unknown origin) transiently expressed in COS7 cells incubated for > 90 mins by beta scintillation counting method; format: cell-based, Homo sapiens; conditions: cos-7
# [17] = biological target: Voltage-gated inwardly rectifying potassium channel KCNH2 (Homo sapiens, UniProt Q12809); experiment: Inhibition of human ERG
# Chain of Voltage-gated inwardly rectifying potassium channel KCNH2 (Q12809 whole entry): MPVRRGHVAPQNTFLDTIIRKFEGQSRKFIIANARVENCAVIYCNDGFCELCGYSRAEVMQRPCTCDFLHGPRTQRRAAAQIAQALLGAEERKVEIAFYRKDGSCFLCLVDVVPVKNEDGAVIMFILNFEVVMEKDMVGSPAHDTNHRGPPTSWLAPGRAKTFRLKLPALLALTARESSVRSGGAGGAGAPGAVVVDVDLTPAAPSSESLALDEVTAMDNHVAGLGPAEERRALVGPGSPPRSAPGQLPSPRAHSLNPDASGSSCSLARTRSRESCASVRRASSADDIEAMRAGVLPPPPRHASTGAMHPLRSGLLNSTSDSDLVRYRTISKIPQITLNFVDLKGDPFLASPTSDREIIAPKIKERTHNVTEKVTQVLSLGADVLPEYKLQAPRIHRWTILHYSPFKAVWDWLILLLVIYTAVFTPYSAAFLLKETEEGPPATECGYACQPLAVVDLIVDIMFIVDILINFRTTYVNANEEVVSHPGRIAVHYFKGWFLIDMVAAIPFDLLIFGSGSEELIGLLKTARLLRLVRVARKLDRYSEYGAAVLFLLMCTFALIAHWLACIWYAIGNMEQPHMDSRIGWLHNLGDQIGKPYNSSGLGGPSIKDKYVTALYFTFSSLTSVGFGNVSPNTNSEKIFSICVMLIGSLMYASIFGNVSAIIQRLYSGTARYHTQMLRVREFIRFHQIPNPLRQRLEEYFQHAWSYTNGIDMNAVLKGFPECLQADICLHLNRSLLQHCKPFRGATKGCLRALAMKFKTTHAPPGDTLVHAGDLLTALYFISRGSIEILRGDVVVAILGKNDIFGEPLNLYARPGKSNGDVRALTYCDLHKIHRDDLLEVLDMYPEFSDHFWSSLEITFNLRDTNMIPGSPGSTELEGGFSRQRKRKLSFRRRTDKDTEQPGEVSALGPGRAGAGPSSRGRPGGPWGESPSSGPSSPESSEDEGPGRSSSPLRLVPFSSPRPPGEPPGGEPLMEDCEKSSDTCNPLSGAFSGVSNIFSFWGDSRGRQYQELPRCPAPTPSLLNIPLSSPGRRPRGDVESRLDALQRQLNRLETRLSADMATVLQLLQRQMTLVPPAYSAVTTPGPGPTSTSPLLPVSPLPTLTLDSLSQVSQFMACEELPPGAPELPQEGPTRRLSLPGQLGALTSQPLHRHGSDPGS
# T1 sequence (Q01959 whole entry): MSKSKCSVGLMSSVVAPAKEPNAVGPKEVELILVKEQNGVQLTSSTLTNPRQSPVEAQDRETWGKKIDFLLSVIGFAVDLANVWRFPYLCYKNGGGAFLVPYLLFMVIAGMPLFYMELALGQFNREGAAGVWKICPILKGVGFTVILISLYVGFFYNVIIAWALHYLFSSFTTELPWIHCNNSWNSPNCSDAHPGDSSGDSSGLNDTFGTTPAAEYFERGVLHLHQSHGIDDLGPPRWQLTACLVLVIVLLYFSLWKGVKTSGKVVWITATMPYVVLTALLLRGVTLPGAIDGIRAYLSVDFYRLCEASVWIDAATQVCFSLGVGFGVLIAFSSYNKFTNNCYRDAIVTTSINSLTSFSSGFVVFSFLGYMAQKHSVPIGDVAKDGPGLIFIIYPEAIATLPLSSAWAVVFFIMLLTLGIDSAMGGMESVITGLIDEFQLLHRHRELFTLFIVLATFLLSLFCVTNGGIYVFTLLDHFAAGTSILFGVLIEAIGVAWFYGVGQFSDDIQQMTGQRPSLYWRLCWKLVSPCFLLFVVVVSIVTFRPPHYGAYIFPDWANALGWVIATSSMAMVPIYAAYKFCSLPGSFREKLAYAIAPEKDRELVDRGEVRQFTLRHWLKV
# Chain of Sigma non-opioid intracellular receptor 1 (Q60492 whole entry): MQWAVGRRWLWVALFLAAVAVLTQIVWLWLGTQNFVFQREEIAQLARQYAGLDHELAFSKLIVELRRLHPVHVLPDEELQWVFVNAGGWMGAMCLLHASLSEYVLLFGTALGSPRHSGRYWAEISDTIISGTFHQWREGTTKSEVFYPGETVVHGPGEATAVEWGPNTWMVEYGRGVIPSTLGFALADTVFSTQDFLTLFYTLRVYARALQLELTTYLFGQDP
# Chain of Sodium-dependent serotonin transporter (P31652 whole entry): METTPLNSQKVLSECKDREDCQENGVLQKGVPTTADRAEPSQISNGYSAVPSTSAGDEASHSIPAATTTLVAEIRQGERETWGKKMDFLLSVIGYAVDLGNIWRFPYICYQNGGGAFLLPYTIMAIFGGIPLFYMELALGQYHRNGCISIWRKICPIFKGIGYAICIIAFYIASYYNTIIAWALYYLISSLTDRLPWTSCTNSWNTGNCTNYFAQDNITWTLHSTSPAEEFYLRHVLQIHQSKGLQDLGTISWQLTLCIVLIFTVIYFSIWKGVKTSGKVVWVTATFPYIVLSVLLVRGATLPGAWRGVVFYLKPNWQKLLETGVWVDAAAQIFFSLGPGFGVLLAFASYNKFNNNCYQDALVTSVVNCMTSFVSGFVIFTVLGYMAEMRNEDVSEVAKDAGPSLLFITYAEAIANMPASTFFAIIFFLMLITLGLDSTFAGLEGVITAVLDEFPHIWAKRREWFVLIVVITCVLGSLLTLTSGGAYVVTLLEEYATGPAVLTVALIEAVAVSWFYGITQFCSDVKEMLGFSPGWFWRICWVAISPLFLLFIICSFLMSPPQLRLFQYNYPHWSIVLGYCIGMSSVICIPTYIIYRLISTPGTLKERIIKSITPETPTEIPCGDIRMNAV
# Chain of Sodium-dependent dopamine transporter (Rattus norvegicus, UniProt P23977) (P23977 whole entry): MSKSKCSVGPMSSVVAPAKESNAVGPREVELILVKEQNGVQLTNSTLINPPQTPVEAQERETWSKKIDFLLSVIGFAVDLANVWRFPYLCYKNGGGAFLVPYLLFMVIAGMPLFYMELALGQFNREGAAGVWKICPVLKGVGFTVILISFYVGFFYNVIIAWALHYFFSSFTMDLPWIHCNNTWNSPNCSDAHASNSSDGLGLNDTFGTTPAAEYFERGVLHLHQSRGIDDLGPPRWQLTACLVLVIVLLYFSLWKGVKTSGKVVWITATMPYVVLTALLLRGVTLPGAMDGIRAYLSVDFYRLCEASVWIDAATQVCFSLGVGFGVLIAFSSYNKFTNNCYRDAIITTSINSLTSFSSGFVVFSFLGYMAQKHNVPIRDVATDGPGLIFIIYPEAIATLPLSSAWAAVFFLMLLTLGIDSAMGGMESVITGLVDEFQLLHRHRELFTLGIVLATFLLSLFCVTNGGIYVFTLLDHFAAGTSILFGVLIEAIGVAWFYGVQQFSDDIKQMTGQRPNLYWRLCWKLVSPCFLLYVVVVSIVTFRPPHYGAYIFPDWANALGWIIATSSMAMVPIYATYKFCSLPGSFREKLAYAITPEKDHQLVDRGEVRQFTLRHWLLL
structure (smiles),measurement,setting,value
COC(=O)[C@H]1[C@@H](OC(=O)c2ccccc2)C[C@@H]2CC[C@H]1N2C [COCAINE],Activity,[1],Toxic
O=C(CCc1ccccc1)N1CCN(CCSC(c2ccc(F)cc2)c2ccc(F)cc2)CC1,Ratio Ki,Rattus norvegicus,0.9
same,Ki,[2],2.54 µM
same,Ki,[3],294 nM
same,Ki,[4],2830 nM
CC(=O)CN1CCN(CCSC(c2ccc(F)cc2)c2ccc(F)cc2)CC1,Ratio Ki,Rattus norvegicus,96
same,Ki,[2],17.4 µM
same,Ki,[3],1.08 nM
same,Ki,[4],182 nM
[O-][S+](CCN1CCN(CC(O)Cc2ccc(F)cc2)CC1)C(c1ccc(F)cc1)c1ccc(F)cc1 (stereo not drawn),Ratio Ki,Rattus norvegicus,9540
same,Stability,[5],Unstable
same,Ki,[2],12.3 µM
same,Ki,[3],73.7 nM
same,Ki,[4],1.29 nM
CC(O)CN1CCN(CCSC(c2ccc(F)cc2)c2ccc(F)cc2)CC1 (stereo not drawn),half-life at 10 µM,[6],14 min
C[C@H](O)CN1CCN(CCSC(c2ccc(F)cc2)c2ccc(F)cc2)CC1,Ratio Ki,Rattus norvegicus,104
same,Ki,[2],3.94 µM
same,Ki,[3],2.58 nM
same,Ki,[4],37.9 nM
COc1ccc(CC(O)CN2CCN(CCSC(c3ccc(F)cc3)c3ccc(F)cc3)CC2)cc1 (stereo not drawn),Ratio Ki,Rattus norvegicus,743
same,Ki,[2],1.42 µM
same,Ki,[3],9.65 nM
same,Ki,[4],1.91 nM
C[C@@H](O)CN1CCN(CCSC(c2ccc(F)cc2)c2ccc(F)cc2)CC1,Ratio Ki,Rattus norvegicus,40
same,Ki,[2],2.84 µM
same,Ki,[3],3.03 nM
same,Ki,[4],73.2 nM
C[C@H](O)CN1CCN(CC[S+]([O-])C(c2ccc(F)cc2)c2ccc(F)cc2)CC1 (stereo partly drawn),Stability,[5],Stable
same,Ki,[2],200 µM
same,Ki,[3],284 nM
same,Ki,[4],536 nM
Fc1ccc(C(SCCCN2CCN(CCCc3ccccc3)CC2)c2ccc(F)cc2)cc1,Ratio Ki,Rattus norvegicus,122
same,Ki,[2],1.06 µM
same,Ki,[3],29.2 nM
same,Ki,[4],8.68 nM
O[C@@H](Cc1ccccc1)CN1CCN(CCSC(c2ccc(F)cc2)c2ccc(F)cc2)CC1,Ratio Ki,Rattus norvegicus,908
same,Stability,[5],Unstable
same,Ki,[2],1.39 µM
same,Ki,[3],7.72 nM
same,Ki,[4],1.53 nM
[O-][S+](CCCN1CCN(CCCc2ccccc2)CC1)C(c1ccc(F)cc1)c1ccc(F)cc1 (stereo not drawn),Ratio Ki,Rattus norvegicus,27
same,Stability,[5],Unstable
same,Ki,[2],1.1 µM
same,Ki,[3],39.4 nM
same,Ki,[4],40.3 nM
COc1ccc(CC(O)CN2CCN(CC[S+]([O-])C(c3ccc(F)cc3)c3ccc(F)cc3)CC2)cc1 (stereo not drawn),Ratio Ki,Rattus norvegicus,4850
same,Stability,[5],Unstable
same,Ki,[2],14.6 µM
same,Ki,[3],31.8 nM
same,Ki,[4],3.01 nM
[O-][S+](CCN1CCN(CC(O)Cc2ccc(C(F)(F)F)cc2)CC1)C(c1ccc(F)cc1)c1ccc(F)cc1 (stereo not drawn),Ratio Ki,Rattus norvegicus,991
same,Stability,[5],Unstable
same,Ki,[2],11.6 µM
same,Ki,[3],147 nM
same,Ki,[4],11.7 nM
C[C@@H]1CN(CCSC(c2ccc(F)cc2)c2ccc(F)cc2)C[C@H](C)N1C[C@@H](C)O,"remaining at 1 h, 10 µM",[7],30%
same,half-life at 10 µM,[8],> 40 min
same,"remaining at 1 h, 10 µM",[9],> 30%
same,Activity,[10],Non-Toxic
same,Ki,[2],19.8 µM
same,Ki,[3],2.19 nM
same,Ki,[4],39.4 nM
CCC(=O)N1CCN(CCSC(c2ccc(F)cc2)c2ccc(F)cc2)CC1,Ratio Ki,Rattus norvegicus,0.5
same,Ki,[2],2.49 µM
same,Ki,[3],33.2 nM
same,Ki,[4],5080 nM
C[C@@H](O)CN1CCN(CC[S+]([O-])C(c2ccc(F)cc2)c2ccc(F)cc2)CC1 (stereo partly drawn),Stability,[5],Stable
same,Ki,[2],81.5 µM
same,Ki,[3],902 nM
same,Ki,[4],782 nM
CC(O)CN1CCN(CC[S+]([O-])C(c2ccc(F)cc2)c2ccc(F)cc2)CC1 (stereo not drawn),half-life at 10 µM,[11],126 min
same,half-life at 10 µM,[6],126 min
same,Activity,[12],Non-Toxic
C[C@@H]1CN(CCSC(c2ccc(F)cc2)c2ccc(F)cc2)C[C@H](C)N1CC(O)Cc1ccccc1 (stereo partly drawn),Ratio Ki,Rattus norvegicus,805
same,Ki,[3],15.2 nM
OC(CN1CCC2(CCN(CCSC(c3ccc(F)cc3)c3ccc(F)cc3)CC2)C1)c1ccccc1 (stereo not drawn),"remaining at 1 h, 10 µM",[7],30 to 44%
same,Ratio Ki,Rattus norvegicus,1
same,Ki,[13],268 nM
same,Ratio Ki,Homo sapiens,2.3
same,Ki,[14],104 nM
same,Ki,[3],45.5 nM
same,Ki,[4],127 nM
same,Selectivity ratio,[15],13
same,Ki,[16],239 nM
C[C@@H]1CN(CCSC(c2ccc(F)cc2)c2ccc(F)cc2)C[C@H](C)N1,Ratio Ki,Rattus norvegicus,141
same,Ki,[2],13.1 µM
same,Ki,[3],111 nM
same,Ki,[4],92.3 nM
C[C@H](O)CN1[C@H](C)CN(CCSC(c2ccc(F)cc2)c2ccc(F)cc2)C[C@@H]1C,"remaining at 1 h, 10 µM",[7],10%
same,half-life at 10 µM,[8],> 40 min
same,"remaining at 1 h, 10 µM",[9],> 30%
same,Activity,[10],Non-Toxic
same,Ki,[2],15.6 µM
same,Ki,[3],5.95 nM
same,Ki,[4],28.5 nM
C[C@@H]1CN(CC[S+]([O-])C(c2ccc(F)cc2)c2ccc(F)cc2)C[C@H](C)N1CC(O)Cc1ccccc1 (stereo partly drawn),"remaining at 1 h, 10 µM",[7],< 10%
same,Ratio Ki,Rattus norvegicus,379
same,Ki,[13],11.1 nM
same,Ratio Ki,Homo sapiens,5.8
same,IC50,[17],0.0915 µM
same,Ki,[14],3.83 nM
same,Ki,[3],75.4 nM
same,Selectivity ratio,[15],30
same,Ki,[16],19.1 nM
CC(O)CN1[C@H](C)CN(CC[S+]([O-])C(c2ccc(F)cc2)c2ccc(F)cc2)C[C@@H]1C (stereo partly drawn),"remaining at 1 h, 10 µM",[7],30 to 44%
same,Ratio Ki,Rattus norvegicus,78
same,Ki,[13],552 nM
same,Ratio Ki,Homo sapiens,7.5
same,IC50,[17],7.3 µM
same,Ki,[14],406 nM
same,Ki,[3],315 nM
same,Ki,[16],3030 nM
[O-][S+](CCN1CCN(C[C@H](O)Cc2ccccc2)CC1)C(c1ccc(F)cc1)c1ccc(F)cc1 (stereo partly drawn),Ratio Ki,Rattus norvegicus,5150
same,Stability,[5],Unstable
same,Ki,[2],18.7 µM
same,Ki,[3],331 nM
same,Ki,[4],3.63 nM
[O-][S+](CCN1CCN(C[C@@H](O)Cc2ccccc2)CC1)C(c1ccc(F)cc1)c1ccc(F)cc1 (stereo partly drawn),Ratio Ki,Rattus norvegicus,15900
same,Stability,[5],Unstable
same,Ki,[2],21.3 µM
same,Ki,[3],27.4 nM
same,Ki,[4],1.34 nM
OC(Cc1ccc(F)cc1)CN1CCN(CCSC(c2ccc(F)cc2)c2ccc(F)cc2)CC1 (stereo not drawn),Ratio Ki,Rattus norvegicus,796
same,Stability,[5],Unstable
same,Ki,[2],1.37 µM
same,Ki,[3],29.4 nM
same,Ki,[4],1.72 nM
OC(Cc1ccc(C(F)(F)F)cc1)CN1CCN(CCSC(c2ccc(F)cc2)c2ccc(F)cc2)CC1 (stereo not drawn),Ratio Ki,Rattus norvegicus,191
same,Ki,[2],4.48 µM
same,Ki,[3],187 nM
same,Ki,[4],23.4 nM
O[C@H](Cc1ccccc1)CN1CCN(CCSC(c2ccc(F)cc2)c2ccc(F)cc2)CC1,Ratio Ki,Rattus norvegicus,207
same,Stability,[5],Unstable
same,Ki,[2],0.813 µM
same,Ki,[3],23.6 nM
same,Ki,[4],3.93 nM
CC(O)CN1CCC2(CCN(CC[S+]([O-])C(c3ccc(F)cc3)c3ccc(F)cc3)CC2)C1 (stereo not drawn),Ratio Ki,Rattus norvegicus,1.4
same,Ki,[3],65.1 nM
